Results: BindingDB's records for doi:10.1016/j.bmc.2014.05.061 (Academy of Sciences of The Czech Republic, 2014)

Target: Glutamate carboxypeptidase 2 (Homo sapiens, UniProt Q04609)
Assay: Inhibition of human recombinant N-terminal Avi-tagged glutamate carboxypeptidase 2 extracellular domain (44 to 750 amino acids) using pteroyl-di-L-glutamate substrate by HPLC method
Outline: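 Avi-GCPII (0.2 ng) in 25 mM Bis-Tris propane, 150 mM NaCl, 0.001% octaethylene glycol monododecyl ether, pH 7.4, preincubated with inhibitor (ten concentrations) 5 min at 37 °C. Reaction started with pteroyl-di-L-glutamate (20 µl of 4 µM stock), run 20 min at 37 °C, stopped with 2-PMPA. Substrate and product separated by isocratic HPLC, detected at 281 nm; IC50 from full curves, Ki mean ± SD, duplicate or triplicate.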

Chain of Glutamate carboxypeptidase 2 (Q04609 whole entry, the tested form may be a part): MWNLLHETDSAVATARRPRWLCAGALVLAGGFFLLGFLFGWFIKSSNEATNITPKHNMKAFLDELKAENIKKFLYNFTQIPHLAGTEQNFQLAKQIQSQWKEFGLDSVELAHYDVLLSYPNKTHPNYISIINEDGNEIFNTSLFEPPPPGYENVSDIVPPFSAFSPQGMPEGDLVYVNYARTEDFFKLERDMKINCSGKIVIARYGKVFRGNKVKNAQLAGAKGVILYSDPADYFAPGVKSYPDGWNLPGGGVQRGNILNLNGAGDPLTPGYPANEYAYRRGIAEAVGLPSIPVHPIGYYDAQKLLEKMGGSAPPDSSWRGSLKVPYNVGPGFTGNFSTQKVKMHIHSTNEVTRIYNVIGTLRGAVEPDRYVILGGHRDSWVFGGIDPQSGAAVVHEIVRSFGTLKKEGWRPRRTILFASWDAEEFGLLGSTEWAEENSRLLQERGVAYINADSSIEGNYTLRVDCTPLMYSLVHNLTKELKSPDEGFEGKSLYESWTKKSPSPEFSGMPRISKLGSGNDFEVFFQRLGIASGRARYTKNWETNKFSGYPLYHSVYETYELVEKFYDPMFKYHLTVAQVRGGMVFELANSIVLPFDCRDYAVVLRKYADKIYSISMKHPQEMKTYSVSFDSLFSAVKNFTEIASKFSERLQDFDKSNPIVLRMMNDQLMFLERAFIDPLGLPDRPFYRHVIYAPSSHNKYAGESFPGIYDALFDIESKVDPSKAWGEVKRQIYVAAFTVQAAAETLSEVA

`O=C(O)CC[C@H](NC(=O)N[C@@H](CCCCNC(=O)Nc1ccc(Br)cc1OCCNC(=O)CCOCCOCCOCCOCCOCCOCCOCCOCCOCCOCCOCCOCCNC(=O)CCCC[C@@H]1SC[C@@H]2NC(=O)N[C@@H]21)C(=O)O)C(=O)O` was tested, and the Ki was 0.221 nM.
